Test results taken from ChEMBL document CHEMBL3286252, “Synthesis, biological evaluation and structure-activity relationship of new GABA uptake inhibitors, derivatives of 4-aminobutanamides” (Eur J Med Chem, 2014).
Calls of active or inactive are those of the source.

What was measured:
[1] = test system: Mus musculus; experiment: Anticonvulsant activity against pentylenetetrazole-induced seizure in albino Swiss (CD-1) mouse assessed as decrease in seizure episodes at 100 mg/kg, ip administered 60 mins prior to PTZ challenge; assay type: functional; settings: route intraperitoneal
Method in brief: (§1)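 Male CD-1 mice, 18–22 g, given compound or vehicle i.p. 60 min before PTZ 100 mg/kg s.c. Each mouse observed alone for 30 min for clonic seizures: whole-body clonus over 3 s with loss of righting reflex. Read-outs: latency to first clonus, number of seizure episodes, and deaths within 30 min. Groups of 7–10 mice, compared with vehicle.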

[2] = test system: Mus musculus; experiment: Anticonvulsant activity against pentylenetetrazole-induced seizure in albino Swiss (CD-1) mouse assessed as delay in onset of seizures at 100 mg/kg, ip administered 60 mins prior to PTZ challenge; assay type: functional; settings: route intraperitoneal; method in brief: as §1
[3] = test system: Mus musculus; experiment: Anticonvulsant activity against pentylenetetrazole-induced seizure in albino Swiss (CD-1) mouse assessed as decrease in mortality rate at 100 mg/kg, ip administered 60 mins prior to PTZ challenge; assay type: functional; settings: route intraperitoneal; method in brief: as §1
[4] = test system: Mus musculus; experiment: Anticonvulsant activity against pilocarpine-induced seizure in albino Swiss (CD-1) mouse assessed as prolongation of latency time to seizures at 100 mg/kg, ip administered 60 mins before pilocarpine challenge; assay type: functional; settings: route intraperitoneal
Method in brief: (§2)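 CD-1 mice received compound or vehicle (1% Tween 80) i.p. 60 min before pilocarpine 400 mg/kg i.p. Scopolamine butylbromide 1 mg/kg i.p. was given 45 min before pilocarpine. 7–8 mice per group; Student's t-test versus vehicle; mean ± SEM.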

[5] = test system: Mus musculus; experiment: Anticonvulsant activity against pilocarpine-induced seizure in albino Swiss (CD-1) mouse assessed as prolongation of latency time to death at 100 mg/kg, ip administered 60 mins before pilocarpine challenge; assay type: functional; settings: route intraperitoneal
Method in brief: (§3)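 Male CD-1 mice dosed i.p. with compound or vehicle (1% Tween 80). Scopolamine butylbromide 1 mg/kg i.p. given 45 min before pilocarpine; pilocarpine 400 mg/kg i.p. given 60 min after compound. Observed 1 h. Latency to tonic-clonic seizure and latency to death recorded, cut-off 60 min. 7–8 mice per group, mean ± SEM, Student's t-test against vehicle.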

[6] = test system: Mus musculus; experiment: Anticonvulsant activity against pilocarpine-induced seizure in albino Swiss (CD-1) mouse assessed as prolongation of latency time to seizures at 200 mg/kg, ip administered 60 mins before pilocarpine challenge; assay type: functional; settings: route intraperitoneal; method in brief: as §2
[7] = test system: Mus musculus; experiment: Anticonvulsant activity against pilocarpine-induced seizure in albino Swiss (CD-1) mouse assessed as prolongation of latency time to death at 200 mg/kg, ip administered 60 mins before pilocarpine challenge; assay type: functional; settings: route intraperitoneal; method in brief: as §3
[8] = test system: Mus musculus; experiment: Antidepressant-like activity in albino Swiss (CD-1) mouse assessed as reduction in immobility time at 15 mg/kg, ip by forced swim test; assay type: functional; settings: route intraperitoneal
Method in brief: (§4)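 Compound or vehicle was given i.p. 60 min before the test. Each mouse was placed for 6 min in a glass cylinder (25 cm high, 10 cm diameter) holding 10 cm of water at 23–25 C. Immobility, meaning passive floating, was timed over the final 4 min. 7–8 mice per group; ANOVA with Dunnett's test.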

[9] = test system: Mus musculus; experiment: Antidepressant-like activity in albino Swiss (CD-1) mouse assessed as reduction in immobility time at 30 mg/kg, ip by forced swim test; assay type: functional; settings: route intraperitoneal; method in brief: as §4
[10] = test system: Mus musculus; experiment: Antinociceptive activity in ip dosed albino Swiss (CD-1) mouse measured after 60 mins by hot plate test; assay type: functional, organism-based
[11] = molecular target: T1, GABA transporter 2 (Mus musculus) (UniProt P31651); experiment: Inhibition of mouse GAT2 expressed in HEK293 cells assessed as decrease in [3H]GABA uptake; assay type: cell-based; settings: concentration not given here
T1 sequence (whole entry): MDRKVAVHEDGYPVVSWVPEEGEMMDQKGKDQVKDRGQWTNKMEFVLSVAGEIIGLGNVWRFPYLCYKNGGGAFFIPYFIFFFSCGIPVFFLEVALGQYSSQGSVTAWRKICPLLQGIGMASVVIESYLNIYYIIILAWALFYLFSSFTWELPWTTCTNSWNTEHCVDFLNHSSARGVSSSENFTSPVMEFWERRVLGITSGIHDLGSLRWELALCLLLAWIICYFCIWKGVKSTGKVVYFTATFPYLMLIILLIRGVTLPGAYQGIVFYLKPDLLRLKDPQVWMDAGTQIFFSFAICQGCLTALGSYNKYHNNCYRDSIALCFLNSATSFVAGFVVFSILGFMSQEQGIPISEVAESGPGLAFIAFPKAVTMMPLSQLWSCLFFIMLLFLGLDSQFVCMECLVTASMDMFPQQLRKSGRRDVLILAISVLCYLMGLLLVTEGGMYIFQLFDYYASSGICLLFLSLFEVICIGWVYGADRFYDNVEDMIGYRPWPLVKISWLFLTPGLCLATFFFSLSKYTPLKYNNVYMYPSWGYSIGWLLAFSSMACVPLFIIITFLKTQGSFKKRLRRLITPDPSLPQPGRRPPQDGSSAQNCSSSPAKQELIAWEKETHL

[12] = test system: Mus musculus; experiment: Anticonvulsant activity in albino Swiss (CD-1) mouse assessed as current intensity required to induce 50% tonic hind limb extensions at 100 mg/kg, ip after 60 mins by electroconvulsive threshold test (reference value: 6.61 mA); assay type: functional, Hindlimb; settings: route intraperitoneal

Structure (SMILES) | inhibition in vivo at 100 mg/kg [1] | Activity [2] | inhibition in vivo at 100 mg/kg [3] | Activity [4] | Activity [5] | Activity [6] | Activity [7] | inhibition in vivo at 15 mg/kg [8] | inhibition in vivo at 30 mg/kg [9] | Activity [10] | inhibition [11] | CS50 [12]
CCC1(C)CC(=O)NC1=O (configuration not stated) [ETHOSUXIMIDE] | 64% | 120% | 75% | – | – | – | – | – | – | – | – | –
COc1ccc(C(OCCN2CCC[C@H](C(=O)O)C2)(c2ccc(OC)cc2)c2ccc(OC)cc2)cc1 | – | – | – | 158% | 243.8% | 258.9% | 202.7% | 12.1% | 19.9% | inactive | 56% | 7.95 mA
